Results on 3 compounds are retold here after ChEMBL document CHEMBL4007489, “First Bispecific Inhibitors of the Epidermal Growth Factor Receptor Kinase and the NF-κB Activity As Novel Anticancer Agents” (J Med Chem, 2017).

For data set [1], the target named is T1, Proteasome Macropain subunit MB1 (Homo sapiens) (UniProt P28074).
T1 sequence (whole entry): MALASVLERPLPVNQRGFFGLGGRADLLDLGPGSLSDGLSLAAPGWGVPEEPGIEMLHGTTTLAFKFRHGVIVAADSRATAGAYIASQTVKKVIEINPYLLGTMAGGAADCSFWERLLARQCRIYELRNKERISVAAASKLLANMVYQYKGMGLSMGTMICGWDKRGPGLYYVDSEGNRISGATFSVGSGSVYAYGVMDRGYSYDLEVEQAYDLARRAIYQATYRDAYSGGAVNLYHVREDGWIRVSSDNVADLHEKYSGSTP
Description: Inhibition of chymotrypsin like activity of 26S proteasome derived from human MDA-MB-231 cells at 50 uM. In short, it runs like this: (§1)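 Total protein extract from MDA-MB-231 cells served as the source of 26S proteasome. Trypsin-like, chymotrypsin-like and caspase-like activities were each measured with a specific fluorigenic peptide substrate.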

The target of data set [2] is Transcription factor p65 (Homo sapiens) (UniProt Q04206). Description: Inhibition of NF-kappaB-p65 binding to NF-kappaB response element oligonucleotide in nuclear extracts of 12 hrs compound pre-treated human MDA-MB-231 cells at 2.5 to 15 uM by ELISA. In short, it runs like this:
(§2)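 MDA-MB-231 cells treated with compound or DMSO for 12 h; in some runs TNFα (20 ng/mL final) added for a further 20 min at 37 °C. Nuclear extracts prepared on ice and protein measured by Bradford. 5 μg of extract incubated on plate-immobilized NF-κB response element oligonucleotide. Bound complexes detected with anti-p65 primary and HRP secondary antibody, read at 450 nm. Specificity checked by competition with free oligonucleotide; triplicates.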

Data set [3] concerns the target Proteasome Macropain subunit (Homo sapiens) (UniProt P49721). Description: Inhibition of trypsin like activity of 26S proteasome derived from human MDA-MB-231 cells at 50 uM. In short, it runs like this:
as §1

The test system of the next data set is A549. Kind of data set: cells. It is filed as functional. The conditions noted are these: Homo sapiens, A549, 48 h.
In data set [4] the target is Serine/threonine-protein kinase pim-1 (Homo sapiens, UniProt P11309). Description: Inhibition of human recombinant full length His-tagged PIM-1 expressed in baculovirus expression system.
In data set [5] the target is T2, MAP kinase-interacting serine/threonine-protein kinase 2 (Homo sapiens, UniProt Q9HBH9). Kind of data set: Inhibition of human full length N-terminal GST-tagged MNK2 expressed in baculovirus expression system at 5 uM.
Data set [6] deals with Transcription factor p65 (Homo sapiens) (UniProt Q04206). Description: Inhibition of IL-1beta-stimulated nuclear translocation of GFP-tagged NF-kappaB-p65 (unknown origin) expressed in CHO cells at 15 uM preincubated with IL-1beta for 30 mins followed by compound addition by fluorescence assay. It is filed as cell-based.
Data set [7] shares this target. Description: Inhibition of TNFalpha-stimulated DNA binding activity of NF-kappaB-p65 in human MDA-MB-231 cells at 2.5 to 15 uM incubated for 12 hrs followed by TNFalpha stimulation measured after 20 mins by ELISA. Format: cell-based. In short, it runs like this: as §2
Data set [8] shares this target. Kind of data set: Inhibition of IL-1beta-stimulated nuclear translocation of GFP-tagged NF-kappaB-p65 (unknown origin) expressed in CHO cells at 15 uM preincubated with IL-1beta for 30 mins followed by compound addition in presence of Pluronic F127 by fluorescence assay. It is filed as cell-based.
A short description of another data set: cells. Format: cell-based. The settings on record: Homo sapiens, U-937.
The target of data set [9] is Transcription factor p65 (Homo sapiens) (UniProt Q04206). Kind of data set: Inhibition of TNFalpha-stimulated DNA binding activity of NF-kappaB-p65 in nuclear extracts of human MDA-MB-231 cells at 2.5 to 15 uM incubated for 12 hrs followed by TNFalpha stimulation measured after 20 mins by ELISA. In short, it runs like this:
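MDA-MB-231 cells exposed to compound or DMSO for 12 h, then TNFα (20 ng/mL final) for 20 min at 37 °C. Cells washed with ice-cold PBS, nuclear extracts prepared, protein measured by Bradford. 5 μg nuclear protein incubated on immobilized NF-κB response-element oligonucleotide, bound p65 detected by primary antibody and HRP secondary, absorbance 450 nm. Binding specificity checked with competing free oligonucleotide. Triplicates.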

For data set [10], the species on record is Homo sapiens. The settings on record: at 10 µM.
Data set [11] concerns the target T3, Proteasome component C5 (Homo sapiens) (UniProt P20618).
T3 sequence (whole entry): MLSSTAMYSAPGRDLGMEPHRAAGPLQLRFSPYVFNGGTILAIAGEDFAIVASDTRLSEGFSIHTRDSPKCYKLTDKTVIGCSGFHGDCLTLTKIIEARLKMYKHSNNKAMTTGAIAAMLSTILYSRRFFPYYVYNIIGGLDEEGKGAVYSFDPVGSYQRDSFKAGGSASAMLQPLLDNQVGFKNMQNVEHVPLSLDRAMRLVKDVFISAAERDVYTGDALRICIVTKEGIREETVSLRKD
Kind of data set: Inhibition of caspase like activity of 26S proteasome derived from human MDA-MB-231 cells at 50 uM. In short, it runs like this: as §1

The target of data set [12] is Receptor tyrosine-protein kinase erbB-4 (Homo sapiens) (UniProt Q15303). Kind of data set: Inhibition of N-terminal GST-tagged human recombinant ERBB4 expressed in baculovirus expression system at 5 uM.
Data set [13] has as its system MDA-MB-231. Kind of data set: cells. It is filed as functional. The settings on record: Homo sapiens, MDA-MB-231, 48 h.
Data set [14] is filed under the species Homo sapiens. The settings on record: at 2.5 to 15 µM.
Data set [15] is described as follows: in vitro. The settings on record: chinese hamster, CHO-K1 cells.
A short description of data set [16]: in vitro. The conditions noted are these: human, HUVEC.
For data set [17], the target named is T2, MAP kinase-interacting serine/threonine-protein kinase 2. Kind of data set: Inhibition of human full length N-terminal GST-tagged MNK2 expressed in baculovirus expression system.
Data set [18] in a line: Selectivity ratio of GI50 for HUVEC to GI50 for human A549 cells.
Data set [19] is described as follows: Selectivity ratio of GI50 for HUVEC to GI50 for human MDA-MB-231 cells.
Data set [20] relates to MDA-MB-231. Description: Potency index, ratio of gefitinib GI50 to compound GI50 for human MDA-MB-231 cells. It is filed as functional.
Data set [21] has as its target T4, Epidermal growth factor receptor (Homo sapiens, UniProt P00533). Description: biochemical. It is filed as cell-based.
The nature of data set [22]: Selectivity ratio of GI50 for CHOK1 cells to GI50 for human MDA-MB-231 cells.
The target in data set [23] is T4, Epidermal growth factor receptor. The settings on record: at 150 nM.
Data set [24] is described as follows: Selectivity ratio of GI50 for CHOK1 cells to GI50 for human A549 cells.
For data set [25], the target named is Mitogen-activated protein kinase kinase kinase 7 (Homo sapiens) (UniProt O43318). Kind of data set: Inhibition of TNFalpha-stimulated TAK1 in human U937 cells assessed as residual activity at 10 uM in presence of ATP relative to control. It is filed as cell-based.
Data set [26] has as its target Mitogen-activated protein kinase 14 (Homo sapiens) (UniProt Q16539). Description: Inhibition of TNFalpha-stimulated SAPK2a in human U937 cells assessed as residual activity at 10 uM in presence of ATP relative to control. It is filed as cell-based.
Data set [27] addresses Inhibitor of nuclear factor kappa-B kinase subunit beta (Homo sapiens) (UniProt O14920). Kind of data set: Inhibition of TNFalpha-stimulated IKKbeta in human U937 cells assessed as residual activity at 10 uM in presence of ATP relative to control. Format: cell-based.
Data set [28] deals with Protein kinase C iota type (Homo sapiens) (UniProt P41743). Description: Inhibition of TNFalpha-stimulated PKCI in human U937 cells assessed as residual activity at 10 uM in presence of ATP relative to control. It is filed as cell-based.
Data set [29] has as its target Serine/threonine-protein kinase TBK1 (Homo sapiens) (UniProt Q9UHD2). Kind of data set: Inhibition of TNFalpha-stimulated TBK1 in human U937 cells assessed as residual activity at 10 uM in presence of ATP relative to control. It is filed as cell-based.
The target in data set [30] is T5, Receptor-interacting serine/threonine-protein kinase 2 (Homo sapiens, UniProt O43353). Kind of data set: Inhibition of TNFalpha-stimulated RIPK2 in human U937 cells in presence of 5 uM ATP. It is filed as cell-based.
Data set [31] has as its target Inhibitor of nuclear factor kappa-B kinase subunit alpha (Homo sapiens) (UniProt O15111). Kind of data set: Inhibition of TNFalpha-stimulated IKKalpha in human U937 cells assessed as residual activity at 10 uM in presence of ATP relative to control. Format: cell-based.
In data set [32] the target is T5, Receptor-interacting serine/threonine-protein kinase 2. Kind of data set: Inhibition of TNFalpha-stimulated RIPK2 in human U937 cells assessed as residual activity at 10 uM in presence of ATP relative to control. Format: cell-based.
Data set [33] addresses Protein kinase C zeta type (Homo sapiens) (UniProt Q05513). Description: Inhibition of TNFalpha-stimulated PKCzeta in human U937 cells assessed as residual activity at 10 uM in presence of ATP relative to control. Format: cell-based.

pIC50: −log10 of the molar value. Activity calls are given as the source filed them. The rule behind the calls is not given here. Where only a bound is given, the exact number is not on record here.

T4 sequence (P00533 whole entry): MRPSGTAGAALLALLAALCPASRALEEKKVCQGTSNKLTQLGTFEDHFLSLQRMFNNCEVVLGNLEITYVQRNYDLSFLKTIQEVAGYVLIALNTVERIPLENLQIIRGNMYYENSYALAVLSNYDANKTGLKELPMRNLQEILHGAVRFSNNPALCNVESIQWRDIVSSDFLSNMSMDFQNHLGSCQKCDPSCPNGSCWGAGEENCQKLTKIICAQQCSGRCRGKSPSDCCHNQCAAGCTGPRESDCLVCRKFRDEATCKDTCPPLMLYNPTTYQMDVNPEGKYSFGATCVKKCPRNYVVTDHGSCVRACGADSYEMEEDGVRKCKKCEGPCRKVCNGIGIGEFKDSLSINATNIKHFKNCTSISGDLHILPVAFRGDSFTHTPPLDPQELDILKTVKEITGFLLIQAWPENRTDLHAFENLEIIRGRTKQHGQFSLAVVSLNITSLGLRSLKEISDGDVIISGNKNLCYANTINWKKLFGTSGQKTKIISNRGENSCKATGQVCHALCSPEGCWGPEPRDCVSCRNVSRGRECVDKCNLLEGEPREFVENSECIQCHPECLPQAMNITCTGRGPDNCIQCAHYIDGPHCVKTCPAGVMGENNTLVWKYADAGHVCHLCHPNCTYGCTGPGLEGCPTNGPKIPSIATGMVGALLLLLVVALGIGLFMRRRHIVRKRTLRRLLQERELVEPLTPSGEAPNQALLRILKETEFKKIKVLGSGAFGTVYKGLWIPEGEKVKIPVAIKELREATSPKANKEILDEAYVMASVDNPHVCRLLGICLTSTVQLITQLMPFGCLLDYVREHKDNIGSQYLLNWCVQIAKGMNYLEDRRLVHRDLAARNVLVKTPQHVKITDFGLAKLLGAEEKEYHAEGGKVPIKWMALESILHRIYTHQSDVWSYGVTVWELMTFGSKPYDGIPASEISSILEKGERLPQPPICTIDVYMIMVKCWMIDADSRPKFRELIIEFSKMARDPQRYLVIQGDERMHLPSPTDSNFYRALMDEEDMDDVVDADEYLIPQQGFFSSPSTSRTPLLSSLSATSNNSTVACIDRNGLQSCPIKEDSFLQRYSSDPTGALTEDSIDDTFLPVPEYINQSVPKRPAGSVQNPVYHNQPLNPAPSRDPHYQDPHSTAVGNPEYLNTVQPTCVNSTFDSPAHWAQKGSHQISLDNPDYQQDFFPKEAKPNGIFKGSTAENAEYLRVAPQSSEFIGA
Transcription factor p65 (Homo sapiens), sequence (Q04206 whole entry): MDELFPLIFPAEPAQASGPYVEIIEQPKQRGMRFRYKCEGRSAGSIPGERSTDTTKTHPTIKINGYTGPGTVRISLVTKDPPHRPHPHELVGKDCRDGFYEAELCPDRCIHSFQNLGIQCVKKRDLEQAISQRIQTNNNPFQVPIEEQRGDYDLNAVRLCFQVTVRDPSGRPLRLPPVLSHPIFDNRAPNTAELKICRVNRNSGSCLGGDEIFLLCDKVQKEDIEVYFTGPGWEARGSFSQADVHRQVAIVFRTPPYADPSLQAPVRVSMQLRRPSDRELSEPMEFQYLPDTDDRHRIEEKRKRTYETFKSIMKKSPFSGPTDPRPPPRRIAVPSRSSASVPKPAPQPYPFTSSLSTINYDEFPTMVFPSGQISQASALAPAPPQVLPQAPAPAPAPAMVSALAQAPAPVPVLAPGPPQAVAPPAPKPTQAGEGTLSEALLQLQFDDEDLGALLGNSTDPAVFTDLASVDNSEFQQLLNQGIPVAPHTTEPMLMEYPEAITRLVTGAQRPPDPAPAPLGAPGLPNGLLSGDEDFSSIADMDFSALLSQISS
T5 sequence (O43353 whole entry): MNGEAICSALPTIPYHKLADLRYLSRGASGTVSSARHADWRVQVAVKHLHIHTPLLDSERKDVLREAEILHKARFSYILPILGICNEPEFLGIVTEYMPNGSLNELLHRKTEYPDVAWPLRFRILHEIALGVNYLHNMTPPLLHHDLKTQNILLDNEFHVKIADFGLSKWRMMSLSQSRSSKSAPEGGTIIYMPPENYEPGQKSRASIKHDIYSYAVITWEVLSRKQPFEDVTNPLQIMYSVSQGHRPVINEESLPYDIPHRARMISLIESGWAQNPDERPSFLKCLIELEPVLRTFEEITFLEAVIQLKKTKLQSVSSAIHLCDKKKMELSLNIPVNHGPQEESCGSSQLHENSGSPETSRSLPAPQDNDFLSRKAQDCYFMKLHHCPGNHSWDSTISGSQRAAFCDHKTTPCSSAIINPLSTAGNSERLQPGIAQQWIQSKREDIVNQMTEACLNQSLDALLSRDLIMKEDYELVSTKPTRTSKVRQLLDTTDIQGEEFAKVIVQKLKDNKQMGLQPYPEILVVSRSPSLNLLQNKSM
Proteasome Macropain subunit (Homo sapiens), sequence (P49721 whole entry): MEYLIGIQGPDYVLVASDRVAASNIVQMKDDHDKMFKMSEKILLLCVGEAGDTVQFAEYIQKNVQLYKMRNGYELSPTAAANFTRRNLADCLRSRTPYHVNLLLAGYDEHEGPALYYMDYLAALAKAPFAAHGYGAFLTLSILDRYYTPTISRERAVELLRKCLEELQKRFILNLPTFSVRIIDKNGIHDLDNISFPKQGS
Receptor tyrosine-protein kinase erbB-4 (Homo sapiens), sequence (Q15303 whole entry): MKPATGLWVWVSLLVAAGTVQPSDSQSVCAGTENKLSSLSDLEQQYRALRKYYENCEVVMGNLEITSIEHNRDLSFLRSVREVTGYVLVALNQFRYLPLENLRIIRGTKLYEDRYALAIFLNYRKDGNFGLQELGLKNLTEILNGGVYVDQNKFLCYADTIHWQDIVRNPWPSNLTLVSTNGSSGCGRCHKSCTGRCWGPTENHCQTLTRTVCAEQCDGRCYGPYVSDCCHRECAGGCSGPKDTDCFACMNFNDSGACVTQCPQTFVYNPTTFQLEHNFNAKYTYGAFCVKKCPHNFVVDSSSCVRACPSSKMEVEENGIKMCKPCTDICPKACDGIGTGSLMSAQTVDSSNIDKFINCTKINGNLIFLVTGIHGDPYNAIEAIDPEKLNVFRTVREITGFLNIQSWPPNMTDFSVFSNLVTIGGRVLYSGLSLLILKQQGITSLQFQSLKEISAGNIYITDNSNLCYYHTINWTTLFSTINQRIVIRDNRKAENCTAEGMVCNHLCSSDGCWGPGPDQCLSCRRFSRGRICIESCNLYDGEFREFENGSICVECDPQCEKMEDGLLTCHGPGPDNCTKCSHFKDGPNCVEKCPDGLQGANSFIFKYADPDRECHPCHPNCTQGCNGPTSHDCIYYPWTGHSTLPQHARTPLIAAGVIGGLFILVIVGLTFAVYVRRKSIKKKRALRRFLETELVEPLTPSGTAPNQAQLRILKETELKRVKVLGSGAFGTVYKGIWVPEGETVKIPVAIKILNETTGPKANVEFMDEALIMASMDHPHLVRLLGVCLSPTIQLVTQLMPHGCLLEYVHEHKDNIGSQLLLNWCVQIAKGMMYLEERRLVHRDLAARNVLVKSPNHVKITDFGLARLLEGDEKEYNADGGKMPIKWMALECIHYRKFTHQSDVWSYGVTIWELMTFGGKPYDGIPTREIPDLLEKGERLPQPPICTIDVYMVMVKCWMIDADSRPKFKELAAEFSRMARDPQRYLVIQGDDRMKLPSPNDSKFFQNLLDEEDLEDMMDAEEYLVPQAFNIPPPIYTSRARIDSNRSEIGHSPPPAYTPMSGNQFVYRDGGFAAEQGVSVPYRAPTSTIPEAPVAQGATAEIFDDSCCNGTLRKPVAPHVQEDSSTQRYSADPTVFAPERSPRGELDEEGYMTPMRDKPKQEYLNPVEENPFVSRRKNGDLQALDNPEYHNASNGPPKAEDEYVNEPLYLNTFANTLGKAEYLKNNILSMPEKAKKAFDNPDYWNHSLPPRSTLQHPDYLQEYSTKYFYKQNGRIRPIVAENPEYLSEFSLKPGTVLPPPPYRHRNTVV
Protein kinase C iota type (Homo sapiens), sequence (P41743 whole entry): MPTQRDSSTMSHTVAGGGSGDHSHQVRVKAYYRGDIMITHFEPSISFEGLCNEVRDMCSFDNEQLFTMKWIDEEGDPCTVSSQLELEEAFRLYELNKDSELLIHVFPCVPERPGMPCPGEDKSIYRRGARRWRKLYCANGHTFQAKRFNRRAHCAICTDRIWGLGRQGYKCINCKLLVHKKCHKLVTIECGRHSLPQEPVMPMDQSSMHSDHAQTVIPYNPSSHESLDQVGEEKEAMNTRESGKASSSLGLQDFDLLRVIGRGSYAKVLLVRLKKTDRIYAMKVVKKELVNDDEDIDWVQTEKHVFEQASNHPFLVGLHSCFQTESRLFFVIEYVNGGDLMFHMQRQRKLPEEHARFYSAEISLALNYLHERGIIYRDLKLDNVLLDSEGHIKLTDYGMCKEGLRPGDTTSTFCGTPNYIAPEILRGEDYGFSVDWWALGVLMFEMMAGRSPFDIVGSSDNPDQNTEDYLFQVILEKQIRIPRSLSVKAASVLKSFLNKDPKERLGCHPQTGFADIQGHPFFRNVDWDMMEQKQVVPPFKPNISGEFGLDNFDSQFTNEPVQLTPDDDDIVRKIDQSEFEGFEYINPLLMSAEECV
Mitogen-activated protein kinase 14 (Homo sapiens), sequence (Q16539 whole entry): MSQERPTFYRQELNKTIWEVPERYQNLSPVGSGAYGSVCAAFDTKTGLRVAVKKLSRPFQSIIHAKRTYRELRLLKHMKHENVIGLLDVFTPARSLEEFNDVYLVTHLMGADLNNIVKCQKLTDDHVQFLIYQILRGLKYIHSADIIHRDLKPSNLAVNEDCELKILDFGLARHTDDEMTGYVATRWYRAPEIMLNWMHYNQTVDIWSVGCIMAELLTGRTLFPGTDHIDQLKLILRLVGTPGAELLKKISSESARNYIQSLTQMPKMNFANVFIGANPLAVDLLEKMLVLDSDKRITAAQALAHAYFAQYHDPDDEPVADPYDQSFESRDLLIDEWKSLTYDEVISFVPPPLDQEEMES

On to `S=C(Nc1cccc(Cl)c1)Nc1ccc2ncnc(Nc3cccc(Br)c3)c2c1`, for which the inhibition entry in data set [1], in data set [2], in data set [3], in [6], in [7] and in data set [8] was “inactive” in each case. The inhibition result in data set [9] and in data set [11] was “inactive” in each case. Further, the values for the concentration for 50% growth inhibition (GI50) in the data set on A549 and in the data set with MDA-MB-231 [13] were 1.6 µM and 2.1 µM, respectively. Also, the values for the pIC50 (in data set [4]; in the data set “cells”; in data set [17]) were 5.92, 5.72 and 5.57, respectively. For the same compound, the inhibition was 78% in data set [5], 97.4% in the data set listed under Homo sapiens [10], 54% in [12] and “Dose-dependent effect” in the data set listed under Homo sapiens [14]. For the same compound, the GI50 at 48 h in “in vitro [15]” is 25.7 µM; in “in vitro [16]” it was 11.5 µM.

Regarding `Fc1ccc(NC(=S)Nc2ccc3ncnc(Nc4cccc(Br)c4)c3c2)cc1Cl`, the inhibition entry in [1], in [3], in data set [6], in [8] and in [11] was “inactive” throughout. Also, the RatioGI50 in data set [18] is 14.8; in [19] it was 49.3; in the data set with MDA-MB-231 [20] it was above 35; in data set [22] it was 173.7; in [24], 52.1. The GI50 was found to be 1 µM in the data set with A549 and 0.3 µM in the data set with MDA-MB-231 [13]. The pIC50 in the data set “cells” is 6.00; in [21], 7.60. For the same compound, the values for the inhibition (in the data set filed under Homo sapiens [10]; in data set [23]) were 100% and 74.1%, respectively. Also, the GI50 at 48 h was found to be 52.1 µM in the data set “in vitro [15]” and 14.8 µM in the data set “in vitro [16]”.

For the compound `S=C(NCc1ccccc1)Nc1ccc2ncnc(Nc3cccc(Br)c3)c2c1`, the Activity in [25] was determined as 106%; in data set [26], 78%; in data set [27], 100%; in data set [28], 106%; in data set [29], 92%; in data set [31], 117%. In addition, the Activity in data set [32] amounted to 54%; in data set [33] it was 92%. Moreover, the pIC50 in the data set “cells” is 5.39; in [21] it was 7.76; in [30], below 5.00. The values for the inhibition (in the data set filed under Homo sapiens [10]; in data set [23]) were 97% and 86.1%, respectively. This compound had a GI50 in the data set on MDA-MB-231 [13] of 9.5 µM.
